# Source: ChEMBL document CHEMBL3400037, “Bis-3-chloropiperidines containing bridging lysine linkers: Influence of side chain structure on DNA alkylating activity” (Bioorg Med Chem, 2015)
# Calls of active or inactive are those of the source. The rule behind the calls is not given here.
# Experiments:
# Escherichia coli [1] = assay: Induction of Escherichia coli supercoiled plasmid pBR322 DNA cleavage at 0.5 uM to 50 uM after 3 hrs at 37 degC using ethidium bromide by gel electrophoresis
# Summary of the method: (§1)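 Supercoiled pBR322 (3.5 nM) incubated with agent at 0.5, 5 or 50 µM for 3 h at 37 °C in bisphosphate–EDTA (BPE) buffer, pH 7.4; chlorambucil 50 µM as control. Dilutions freshly made in water from 8 mM DMSO stock. Forms resolved on 1% agarose in 1× TAE, ethidium bromide-stained; supercoiled, EcoRI-linearised and nicked open-circular plasmid as markers.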
# [2] = Reactive aziridinium ion formation in distilled water assessed as dihydroxyl substituted product formation at 80 uM at 37 degC after 15 mins by ESI-MS analysis; format: physicochemical; conditions: buffer, 0.25 h
# Summary of the method: (§2)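 An 80 µM solution of agent in distilled water was kept at 37 °C. Aliquots were taken at 0, 15, 30, 45, 60 and 120 min, diluted with methanol and analysed by ESI-MS for hydroxyl-substituted and aziridinium ion species.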
# Escherichia coli [3] = assay: Induction of Escherichia coli supercoiled plasmid pBR322 DNA cleavage at 5 uM after 3 hrs at 37 degC using ethidium bromide by gel electrophoresis
# Summary of the method: (§3)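 Supercoiled pBR322 (3.5 nM) incubated with agent at 0.5, 5 or 50 µM in BPE buffer pH 7.4 for 3 h at 37 °C. Agent diluted fresh in water from DMSO stock. Products resolved on 1% agarose gel in 1× TAE and stained with ethidium bromide. Controls on gel were supercoiled, EcoRI-linearised and open circular plasmid markers. Chlorambucil at 50 µM was the reference agent.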
# [4] = Induction of alkylation of 5'-FAM-labeled scrambled duplex oligonucleotide DNA (unknown origin) at guanine residues at 5 to 50 uM after 24 hrs by sequencing gel analysis
# Escherichia coli [5] = assay: Induction of Escherichia coli supercoiled plasmid pBR322 DNA cleavage at 0.5 uM to 50 uM after 24 hrs using ethidium bromide by gel electrophoresis
# Summary of the method: (§4)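 Supercoiled pBR322 (3.5 nM) exposed to agent at 24 h at ambient temperature in BPE buffer, pH 7.4; chlorambucil as control. Supercoiled, open-circular and linear forms separated by 1% agarose electrophoresis in 1× TAE, ethidium bromide-stained, with supercoiled, linear (EcoRI-cut) and nicked plasmid controls.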
# [6] = Reactive aziridinium ion formation in distilled water assessed as electrophilic aziridinium formation at 80 uM at 37 degC after 15 mins by ESI-MS analysis; format: physicochemical; conditions: buffer, 0.25 h; summary of the method: as §2
# Escherichia coli [7] = assay: Induction of Escherichia coli supercoiled plasmid pBR322 DNA cleavage at 0.5 uM after 3 hrs at 37 degC using ethidium bromide by gel electrophoresis; summary of the method: as §3
# Escherichia coli [8] = assay: Binding affinity to Escherichia coli supercoiled plasmid pBR322 DNA at 50 uM after 3 hrs at 37 degC using ethidium bromide by gel electrophoresis; summary of the method: as §1
# Escherichia coli [9] = assay: Binding affinity to Escherichia coli supercoiled plasmid pBR322 DNA at 50 uM after 24 hrs using ethidium bromide by gel electrophoresis; summary of the method: as §4
# Escherichia coli [10] = assay: Induction of Escherichia coli supercoiled plasmid pBR322 DNA cleavage at 50 uM after 24 hrs using ethidium bromide by gel electrophoresis
# Summary of the method: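 Supercoiled pBR322 (3.5 nM) incubated with agent in BPE buffer pH 7.4 at ambient temperature for 24 h. Products resolved on 1% agarose gel in 1× TAE and stained with ethidium bromide. Supercoiled, linear and open circular plasmid markers were run alongside.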
# Escherichia coli [11] = assay: Induction of Escherichia coli supercoiled plasmid pBR322 DNA cleavage at 50 uM after 3 hrs at 37 degC using ethidium bromide by gel electrophoresis; summary of the method: as §3
SMILES,Activity (Escherichia coli [1]),Activity [4],Activity (Escherichia coli [7]),other results
COC(=O)[C@H](CCCCN1CC(Cl)CC(C)(C)C1)N1CC(Cl)CC(C)(C)C1 (stereo partly drawn),Active,Active,,Activity [2]: Active; Activity (Escherichia coli [3]): Active; Activity (Escherichia coli [5]): Active; Activity [6]: Active
CC1(C)CC(Cl)CN(CCCN2CC(Cl)CC(C)(C)C2)C1 (stereo not drawn),,,Active,
CC1(C)CC(Cl)CN(CCCC[C@@H](C(=O)Oc2cccc3ccccc23)N2CC(Cl)CC(C)(C)C2)C1 (stereo partly drawn),inactive,Active,,Activity (Escherichia coli [8]): Active; Activity (Escherichia coli [9]): Active
CC1(C)CC(Cl)CN(CCCCN2CC(Cl)CC(C)(C)C2)C1 (stereo not drawn),,,Active,
CC1(C)CC(Cl)CN(CCCC[C@@H](C(=O)OCCCc2ccccc2)N2CC(Cl)CC(C)(C)C2)C1 (stereo partly drawn),inactive,Active,,
O=C(O)CCCc1ccc(N(CCCl)CCCl)cc1,,,,Activity (Escherichia coli [10]): inactive; Activity (Escherichia coli [11]): inactive
CC1(C)CC(Cl)CN(CCCC[C@@H](C(=O)OCCc2ccccc2)N2CC(Cl)CC(C)(C)C2)C1 (stereo partly drawn),Active,Active,,Activity (Escherichia coli [5]): Active
CC1(C)CC(Cl)CN(CCCCCCN2CC(Cl)CC(C)(C)C2)C1 (stereo not drawn),,,Active,
CC1(C)CC(Cl)CN(CCCCCN2CC(Cl)CC(C)(C)C2)C1 (stereo not drawn),,,Active,
CC1(C)CC(Cl)CN(CCCC[C@@H](C(=O)OCc2ccccc2)N2CC(Cl)CC(C)(C)C2)C1 (stereo partly drawn),Active,Active,,Activity (Escherichia coli [5]): Active
COc1ccc(OC(=O)[C@H](CCCCN2CC(Cl)CC(C)(C)C2)N2CC(Cl)CC(C)(C)C2)c2ccccc12 (stereo partly drawn),inactive,Active,,Activity (Escherichia coli [8]): Active; Activity (Escherichia coli [9]): Active
